# According to ChEMBL document CHEMBL1150300, “Synthesis of 5-chloro-N-aryl-1H-indole-2-carboxamide derivatives as inhibitors of human liver glycogen phosphorylase a” (Bioorg Med Chem, 2008):
# Tested on: Mus musculus
# Experiment: Hypoglycemic activity against C57BL/KsJ db/db mouse assessed as reduction of blood glucose at 30 mg/kg, po after 2 hrs relative to control
# Format: functional
# Set-up: scale not given: the % may be the effect or the level left
# In short: (§1)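 Male C57BL/KsJ db/db mice, 6 weeks old, on commercial diet, grouped (n = 6) to uniform blood glucose and body weight; non-fasted pre-dose glucose measured next day. Single oral dose at 10 mL/kg; blood glucose measured at 2 h. Activity given as percentage decrease versus vehicle-treated controls, significance by unpaired t-test on mean glucose.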
row,SMILES,Activity
1,O=C(Nc1ccc(C(O)CO)cn1)c1cc2cc(Cl)ccc2[nH]1 (configuration not stated),13%

# Molecular target: T1, Glycogen phosphorylase, liver form (Homo sapiens, UniProt P06737)
# T1 sequence (P06737 whole entry): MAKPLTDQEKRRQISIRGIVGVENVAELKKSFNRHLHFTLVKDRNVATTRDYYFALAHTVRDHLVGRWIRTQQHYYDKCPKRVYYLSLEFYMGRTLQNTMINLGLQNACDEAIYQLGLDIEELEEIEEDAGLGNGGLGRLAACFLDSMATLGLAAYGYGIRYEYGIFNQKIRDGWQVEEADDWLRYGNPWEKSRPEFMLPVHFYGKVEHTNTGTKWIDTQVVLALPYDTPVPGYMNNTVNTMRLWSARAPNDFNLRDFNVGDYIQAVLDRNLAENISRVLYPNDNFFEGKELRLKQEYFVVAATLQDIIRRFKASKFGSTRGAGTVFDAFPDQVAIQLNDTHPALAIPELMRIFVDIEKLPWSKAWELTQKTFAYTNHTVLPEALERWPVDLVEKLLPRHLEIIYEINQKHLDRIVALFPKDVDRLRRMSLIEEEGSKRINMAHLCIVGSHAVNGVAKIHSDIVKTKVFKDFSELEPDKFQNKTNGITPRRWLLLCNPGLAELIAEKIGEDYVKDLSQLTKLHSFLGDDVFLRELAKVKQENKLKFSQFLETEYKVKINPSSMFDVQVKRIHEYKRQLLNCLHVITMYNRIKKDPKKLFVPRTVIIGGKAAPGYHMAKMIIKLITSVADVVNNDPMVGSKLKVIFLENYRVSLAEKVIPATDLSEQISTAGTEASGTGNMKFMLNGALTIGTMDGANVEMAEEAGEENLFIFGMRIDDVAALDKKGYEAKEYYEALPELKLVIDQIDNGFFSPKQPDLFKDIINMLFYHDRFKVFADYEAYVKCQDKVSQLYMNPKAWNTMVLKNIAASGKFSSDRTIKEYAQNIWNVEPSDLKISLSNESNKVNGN
# Experiment: Inhibition of human liver glycogen phosphorylase a
row,SMILES,IC50
1,COc1cc(NC(=O)c2cc3cc(Cl)ccc3[nH]2)ccc1C(O)CO (configuration not stated),2500 nM
2,O=C(Nc1ccc(C(O)CO)c([N+](=O)[O-])c1)c1cc2cc(Cl)ccc2[nH]1 (configuration not stated),2100 nM
3,CC(C)(O)C(O)c1ccc(NC(=O)c2cc3cc(Cl)ccc3[nH]2)cc1 (configuration not stated),> 10000 nM
4,O=C(Nc1ccc(C(O)CO)c(-c2ccccc2)c1)c1cc2cc(Cl)ccc2[nH]1 (configuration not stated),7400 nM
5,O=C(Nc1ccc(C(O)CO)c(F)c1)c1cc2cc(Cl)ccc2[nH]1 (configuration not stated),340 nM
6,O=C(Nc1ccc(C(CO)CO)cc1)c1cc2cc(Cl)ccc2[nH]1,5800 nM
7,Cc1cc(C(O)CO)ccc1NC(=O)c1cc2cc(Cl)ccc2[nH]1 (configuration not stated),2600 nM
8,Nc1cc(NC(=O)c2cc3cc(Cl)ccc3[nH]2)ccc1C(O)CO (configuration not stated),1700 nM
9,O=C(Nc1ccc(C(O)CO)cn1)c1cc2cc(Cl)ccc2[nH]1 (configuration not stated),250 nM
10,O=C(Nc1ccc(C(O)CO)nc1)c1cc2cc(Cl)ccc2[nH]1 (configuration not stated),4400 nM
11,O=C(Nc1cnc(C(O)CO)cn1)c1cc2cc(Cl)ccc2[nH]1 (configuration not stated),440 nM
12,O=C(Nc1ncc(C(O)CO)s1)c1cc2cc(Cl)ccc2[nH]1 (configuration not stated),3100 nM
13,O=C(Nc1ccc(CCCO)cc1)c1cc2cc(Cl)ccc2[nH]1,> 10000 nM
14,O=C(Nc1cccc(CCO)c1)c1cc2cc(Cl)ccc2[nH]1,6200 nM
15,O=C(Nc1ccc(C(O)CO)cc1)c1cc2cc(Cl)ccc2[nH]1 (configuration not stated),900 nM
16,O=C(Nc1ccc(CO)cc1)c1cc2cc(Cl)ccc2[nH]1,1600 nM
17,O=C(Nc1ccc(CCO)cc1)c1cc2cc(Cl)ccc2[nH]1,1200 nM
18,O=C(Nc1ccc(C(O)CO)cc1F)c1cc2cc(Cl)ccc2[nH]1 (configuration not stated),420 nM
19,COCC(O)c1ccc(NC(=O)c2cc3cc(Cl)ccc3[nH]2)cc1 (configuration not stated),3600 nM
20,O=C(Nc1ccc(C(O)CO)cc1Cl)c1cc2cc(Cl)ccc2[nH]1 (configuration not stated),1100 nM
21,O=C(Nc1ccccc1CCO)c1cc2cc(Cl)ccc2[nH]1,> 10000 nM
22,O=C(Nc1nc(C(O)CO)cs1)c1cc2cc(Cl)ccc2[nH]1 (configuration not stated),> 10000 nM

# Tested on: Hepatocyte
# Experiment: Inhibition of glucagon-induced glycogenolysis in Sprague-Dawley rat hepatocytes
# Format: functional, cell-based
# In short: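 Hepatocytes from fed male Sprague-Dawley rats (150–200 g), viability >85%, plated on collagen at 2.5 × 10⁵ cells/well. Washed cells incubated 30 min at 37 °C in glucose-free/calcium-free Hanks buffer with 0.1% DMSO and inhibitor at 0.1–10 µM, with or without 10 nM glucagon. Medium glucose read by glucose oxidase/peroxidase; IC50 by logistic regression.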
row,SMILES,IC50
1,O=C(Nc1ccc(C(O)CO)cn1)c1cc2cc(Cl)ccc2[nH]1 (configuration not stated),620 nM
2,O=C(N[C@@H](Cc1ccc(F)cc1)C(=O)N1CCC(O)CC1)c1cc2cc(Cl)ccc2[nH]1,1700 nM

# Tested on: Mus musculus
# Experiment: Hypoglycemic activity against C57BL/KsJ db/db mouse assessed as reduction of blood glucose at 50 mg/kg, po after 2 hrs relative to control
# Format: functional
# Set-up: scale not given: the % may be the effect or the level left
# In short: as §1
row,SMILES,Activity
1,O=C(Nc1ccc(C(O)CO)cn1)c1cc2cc(Cl)ccc2[nH]1 (configuration not stated),26%
2,O=C(N[C@@H](Cc1ccc(F)cc1)C(=O)N1CCC(O)CC1)c1cc2cc(Cl)ccc2[nH]1,20%
